# Shown are actives, neighbours in structure and some others; about 4.3% of the full set was active somewhere.
# Rtt109 HAT inh = C. albicans Rtt109 histone acetyltransferase inhibition; Q5AAJ8; inhibition, % at 34.9 µM; purified Rtt109/Vps75, ThioGlo CoA-SH fluorescence, 4 h; 330,000 compounds, 0.16% hits;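 active means inhibition of at least 50% in every replicate; inconclusive means best replicate reaches 50% inhibition but some replicates fall short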
# Target sequence (Q5AAJ8 whole entry, looked up): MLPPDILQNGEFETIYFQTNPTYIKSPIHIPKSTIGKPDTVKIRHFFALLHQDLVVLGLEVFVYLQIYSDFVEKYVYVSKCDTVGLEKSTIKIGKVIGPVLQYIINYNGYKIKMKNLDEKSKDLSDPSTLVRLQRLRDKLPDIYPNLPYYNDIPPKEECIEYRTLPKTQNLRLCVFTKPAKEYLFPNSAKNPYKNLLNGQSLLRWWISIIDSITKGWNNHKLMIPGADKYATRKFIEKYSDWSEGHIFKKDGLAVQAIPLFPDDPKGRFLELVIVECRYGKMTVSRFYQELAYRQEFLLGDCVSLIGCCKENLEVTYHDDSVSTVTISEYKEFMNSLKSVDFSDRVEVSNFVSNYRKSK
# CAL PDZ FP-1 = inhibitors of human CAL PDZ peptide binding | Q9HD26 | AID 504414 | 330,000 compounds, 0.02% hits | inhibition, % at 20 µM | purified CAL PDZ, TMR-peptide fluorescence polarization, 1 h;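 active means highest replicate inhibition of at least 40%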;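 further: plate controls were DMSO neutral control wells for no effect and unlabeled competitor peptide control wells for full effect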
#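 material = purified tagged CAL PDZ domain construct (CerCALP) | buffer or medium = sodium phosphate/NaCl buffer pH 7.4 with TCEP, IgG, Thesit | reagent = TMR-labelled reporter peptide T*-PRC34 bound in PDZ groove | incubation = 1 h room-temperature incubation prior to read | measured by = fluorescence polarization (mP) | evaluation = percent inhibition from loss of millipolarization | control set = unlabelled peptide and DMSO controls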
# ALR inh = inhibitors of human sulfhydryl oxidase ALR; P55789; purified ALR, DTT oxidation, H2O2 HRP-luminol luminescence; inhibition, % (test concentration not listed); 290,000 compounds, 3.8% hits; AID 485317;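 active means mean replicate inhibition above about 79%, with every replicate also reaching it, limit read from the data; inconclusive means only one of the two criteria met; inactive means mean below limit and not every replicate reaching it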
# Target sequence (P55789 whole entry, looked up): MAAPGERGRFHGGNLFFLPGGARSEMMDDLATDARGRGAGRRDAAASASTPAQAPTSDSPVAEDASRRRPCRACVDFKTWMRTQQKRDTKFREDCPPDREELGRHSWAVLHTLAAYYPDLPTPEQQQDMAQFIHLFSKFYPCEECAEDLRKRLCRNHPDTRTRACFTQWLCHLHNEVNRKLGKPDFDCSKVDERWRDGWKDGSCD
# DYRK1A inh = blocks rat Dyrk1A kinase activity; Q63470; ADP-Glo luminescence, NFATc1 peptide; inhibition, % at 12.5 µM; 310,000 compounds, 0.43% hits; AID 504441; in the data active means inhibition above about 50%;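 further: plate controls were vehicle with enzyme for no effect and no enzyme for full effect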
# CAL PDZ FP-2 = inhibitors of human CAL PDZ peptide binding. 300,000 compounds, 0.92% hits. inhibition, % at 24.9 µM. purified CAL PDZ, TMR-peptide fluorescence polarization, 1 h;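 active means mean inhibition of at least 30% with at least half of replicates also reaching 30%; inconclusive means no clear call, values can overlap the other calls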;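 further: 0% = DMSO neutral control and 100% = excess unlabeled competitor peptide PRC23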
# Numbers without * were called inactive; ? = inconclusive; . = no result given; + = active, no number.
SMILES,Rtt109 HAT inh,CAL PDZ FP-1,ALR inh,DYRK1A inh,CAL PDZ FP-2
N#Cc1ccc(S(=O)(=O)N2CCN(C(=O)c3cn(-c4ccccc4)nc3-c3cccnc3)CC2)cc1,3,1,.,.,1
Cc1ccc(C(=O)Nc2cccc([N+](=O)[O-])c2)cc1S(=O)(=O)Nc1ccc(C(=O)O)cc1,-3,-4,82*,-3,-2
O=C(Nc1ccc2c(c1)CCC2)c1ncoc1-c1ccccc1F,1,-1,.,2,69*
COc1ccccc1OCCn1c(=O)oc2ccc(C)cc21,1,-1,.,5,0
O=S(=O)(Nc1ccc(N2CCCCC2)cc1)c1ccccc1,0,-2,61,-14,1
O=C(CCNC(=O)C1CCN(S(=O)(=O)c2ccc(F)cc2)CC1)NCCc1ccc(Cl)cc1,-1,-2,-18,.,-3
Cc1ccc(Cl)cc1NC(=O)CSC(N)=O,1,-2,98*,-5,-6
CCOc1ccc2oc(C(=O)NNC(=O)c3csc(N4CCOCC4)n3)c(C)c2c1,7,-2,5,-2,-5
COC(=O)Cc1ccc(NC(=S)Nc2cccc(C)n2)cc1,3,-2,-1,-3,53*
c1ccc(-c2nn[nH]n2)nc1,-10,-1,-11,-2,-9
Cc1nc(NC(=O)C2CC2)sc1C(=O)Nc1ccccc1Cl,5,-1,18,.,-4
COc1cccc(N2CCN(c3ccc4nnc(CCC(=O)Nc5ccc(F)cc5)n4n3)CC2)c1,20,0,80*,-3,-2
Cc1c(NC(=O)C(C)OC(=O)c2cccnc2Cl)c(=O)n(-c2ccccc2)n1C (centres undefined),-8,-2,-6,.,-4
CC(=O)/C(=N\Nc1ccccc1)Sc1nncn1C,-6,-2,98*,-1,2
Cn1cccc1-c1cc(C(=O)O)[nH]n1,7,0,-13,3,41*
CC(C)NC(=O)CN1CCC(c2ccccc2)C(O)C1 (centres undefined),-4,-2,-6,-3,-8
Cc1c(O)ccc(-c2[nH]ncc2-c2nc3ccccc3s2)c1O,18,.,89*,46,-7
CCN(CCCNC(=O)CCCN1C(=O)COc2ccc(C)cc21)c1cccc(C)c1,0,.,98*,-2,-6
COc1cc(N=Nc2ccccc2C(=O)O)ccc1O,-4,0,98*,0,-1
CCc1ccc(NC(=O)C2C3/C=C\CCCCC32)cc1 (centres undefined),4,-1,-4,1,-2
CCOC(=O)c1ccc(NC(=O)NNC(=O)CCc2ccc(OC)cc2)cc1,23,-4,-18,2,0
O=C(NCC1CCCN1S(=O)(=O)c1cccs1)C(=O)Nc1ccccc1Cl (centres undefined),4,-2,-6,11,-2
Cc1ccccc1-n1c(=S)[nH]c2nc3c(cc2c1=O)CCCC3,6,-2,98*,16,1
Oc1ccc(NCc2cccs2)cc1,-7,1,96*,0,-3
O=C(CSc1nc2ccccc2s1)NCc1ccc2c(c1)OCO2,6,-2,98*,8,-1
SMILES,Rtt109 HAT inh,CAL PDZ FP-1,ALR inh,DYRK1A inh,CAL PDZ FP-2
Cc1ccc(SC/C(O)=C(\C#N)c2nc3ccccc3s2)cc1,13,-1,72,5,-1
CC(C)COP(=O)(c1ccc(N(C)C)cc1)C(O)c1ccncc1 (centres undefined),1,-1,2,3,-2
CCOc1ccc(C(=O)NCC(=O)Nc2ccc3c(c2)OCO3)cc1OCC,.,0,.,2,0
C/C(CC(=O)Nc1ccc2c(c1)OCCO2)=N\NC(=O)COc1ccc(Cl)c(C)c1,5,-2,0,1,47*
COc1ccc(C2=NOC(CNC(=S)N3CCOCC3)C2)cc1 (centres undefined),-3,0,34,-2,-1
CCOC1=C/C(=C/c2c(N)n3nc(CC(=O)N4CCCCC4)sc3nc2=O)C=CC1=O,?,-2,99*,-3,-2
c1cnc2c(c1)ccc1cccnc12,-22,-2,.,27,-4
COc1ccc(C2C(C(=O)c3ccc(C)o3)=C(O)C(=O)N2c2cc(C)on2)cc1OC (centres undefined),20,0,3,2,3
Cc1cccc(CN(CC(=O)N/N=C/c2cccs2)S(=O)(=O)c2ccc(Cl)cc2)c1,-5,-1,-17,-1,-3
CCCCCCCCCCOC(=O)Cn1c(COc2ccccc2)[n+](C)c2ccccc21,-5,-1,-12,-1,-3
O=C1CCC(C(=O)OCc2nnc(-c3ccccc3)o2)=NN1,-9,-2,3,.,5
Nc1ccc(-c2nc3ccccc3[nH]2)cc1,-1,0,98*,24,.
COc1ccc(C(=O)N2CCCC(C(N)=O)C2)cc1S(=O)(=O)N1CCOCC1 (centres undefined),1,0,.,0,2
COC(=O)c1ccc2nc(Nc3nc4ccc(F)cc4s3)sc2c1,-10,-1,.,5,2
CCOc1ccc(C(C)=O)cc1CN1C(=O)NC(C)(C2CC2)C1=O (centres undefined),23,0,9,33,-1
C[C@H](NC(=O)c1ccco1)C(=O)OCC(=O)N1CC(=O)Nc2ccccc21,4,0,.,.,3
COc1ccc(-c2csc(NC(=O)c3ccccc3NS(=O)(=O)c3ccc(F)c(F)c3)n2)cc1,12,0,4,57*,42*
CSc1nc2nc(-c3ccccc3)cc(=O)n2[nH]1,-1,0,2,9,-1
Cn1ccnc1SCC(=O)Nc1cccc(C(F)(F)F)c1,-10,-3,100*,1,-1
COc1ccccc1NS(=O)(=O)c1cc([N+](=O)[O-])ccc1N/N=C/c1c[nH]c2ccccc12,7,0,99*,0,-3
Cc1cc(=O)[nH]c2c(C)cc(S(=O)(=O)Nc3ccc(O)cc3)cc12,-3,1,99*,12,-2
CCCCCC[N+](C)(C)CC/C=C1/c2ccccc2Sc2ccc(Cl)cc21,73*,-6,-8,.,-2
CCN(CC)C(=O)CN1C(=O)c2cccc3cccc1c23,2,.,-39,-1,37*
CC(=O)Nc1ccc(SC[C@H](C)CN2CC[C@H](O)CCC2=O)cc1,10,1,98*,2,-1
COc1ccccc1C(=O)NCC(c1ccco1)N1CCc2ccccc21 (centres undefined),4,-4,.,2,-2
CN(Cc1ccccc1)S(=O)(=O)c1ccc(Cl)c(C(=O)NCCCN2CCOCC2)c1,-13,-2,-11,-5,-3
COc1ccc(N2C(=O)CC2(C#N)c2ccc(OCc3ccccc3)cc2)cc1 (centres undefined),7,-2,-4,6,.
CCOc1ccc(NCc2cccn2-c2nnc(N3CCC(C(=O)NCCCN4CCCCC4)CC3)s2)cc1,14,-1,99*,0,2
